# This is a sample that favours compounds with a hit; in the whole collection about 1.6% have one here.
# DNA FID counter: fluorescent intercalator displacement, NS3 helicase counter-screen; inhibition, % at 7.9 µM; 290,000 compounds, 0.17% hits; DNA fluorescent intercalator displacement, fluorescence; in the data active means inhibition above about 37%;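 further: 0% = vehicle and 100% = reference compound; higher means more ethidium bromide displaced from hairpin DNA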
# Apaf-1 inh: inhibitors of human Apaf-1 apoptosome | O14727 | AID 489030 | inhibition, % at 20 µM | 330,000 compounds, 0.71% hits | reconstituted apoptosome caspase-3 activity, DEVD-Rh110 fluorescence; active means inhibition of at least 40% at 20 µM;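 further: plate controls were DMSO wells for no effect and DEVD-CHO caspase inhibitor wells for full effect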
#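 System – cell-free apoptosome with Apaf-1, procaspase-3 and caspase-9 · Buffer or medium – pH 7.5 Hepes buffer with CHAPS, BSA, DTT · Also added – cytochrome c with DEVD-Rh110 · Times – 30 min compound preincubation, 50 min activation, room temperature · Technique – Rh110 fluorescence intensity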
# Neddyl block: blocks human cullin neddylation | P61081+Q13564 | 360,000 compounds, 0.58% hits | AID 651699 | TR-FRET cullin neddylation, biochemical | calls only at 25 µM; in the data active means inhibition above about 36%
# RAD54 inh: RAD54 (human) branch migration inhibition. Q92698. RAD54 Holliday junction branch migration, FAM/BHQ fluorescence. inhibition, % at 10.4 µM. 360,000 compounds, 0.14% hits. AID 602329;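 active means mean normalized replicate activity at least 40 and at least half of replicates scoring 40 or more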;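 further: 0% = median of neutral control wells and 100% = median of positive control wells; inhibitors cause a drop in the FAM fluorescence signal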
# RAD52 inh: RAD52 (human) annealing inhibition; recombinant RAD52 DNA annealing, FRET fluorescence; inhibition, % at 18.7 µM; 360,000 compounds, 0.46% hits; AID 651710;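 active means every replicate showing at least 50% inhibition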
# Target sequence (P43351 whole entry, looked up): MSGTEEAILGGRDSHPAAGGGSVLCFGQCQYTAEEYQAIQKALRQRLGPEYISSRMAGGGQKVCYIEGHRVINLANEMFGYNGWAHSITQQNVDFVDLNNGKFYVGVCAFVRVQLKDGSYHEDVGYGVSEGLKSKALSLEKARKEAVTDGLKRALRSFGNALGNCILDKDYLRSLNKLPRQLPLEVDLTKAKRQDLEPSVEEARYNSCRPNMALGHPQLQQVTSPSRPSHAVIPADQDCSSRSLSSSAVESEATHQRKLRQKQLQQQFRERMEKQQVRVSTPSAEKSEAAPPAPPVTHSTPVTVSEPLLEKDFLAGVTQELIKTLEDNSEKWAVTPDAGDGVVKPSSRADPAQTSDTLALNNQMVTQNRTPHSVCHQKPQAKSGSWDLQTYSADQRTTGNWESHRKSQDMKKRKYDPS
# UBC13 inh: human UBC13 polyubiquitination inhibition. UBC13 polyubiquitin chain formation, TR-FRET. inhibition, % at 20 µM. 330,000 compounds, 0.47% hits. AID 485273; in the data active means inhibition above about 45%, passing the limit was not always enough
# Target sequence (P61088 whole entry, looked up): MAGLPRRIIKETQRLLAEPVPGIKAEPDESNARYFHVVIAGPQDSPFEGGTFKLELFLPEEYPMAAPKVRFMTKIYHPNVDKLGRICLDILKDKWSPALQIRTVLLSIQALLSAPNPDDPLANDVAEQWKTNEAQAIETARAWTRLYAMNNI
# The depositor's hits bear a star; i = inactive; nt = no result shown; + = active, no number; ! = a repeat was not active.
SMILES,DNA FID counter,Apaf-1 inh,Neddyl block,RAD54 inh,RAD52 inh,UBC13 inh
COc1ccc(NC(=O)Nc2ccc3c(c2)C(=O)N([C@H](C)CO)C[C@H](C)[C@H](CN(C)Cc2ccccc2)OCCCC[C@H](C)O3)cc1,nt,nt,nt,8,54*,nt
CCCN(CCC)CCNC(=O)c1cc2c(=O)n(C)c3ccccc3c2n1C,11,1,+,55*,26,38
COc1ccc(-c2cc(C(=O)N3CCCCCC3)c3ccccc3n2)cc1OC,nt,nt,nt,-5,-14,nt
C[C@H](CO)N1C[C@H](C)[C@@H](CN(C)C(=O)Nc2cccc3ccccc23)Oc2ccc(NC(=O)c3ccncc3)cc2C1=O,nt,nt,nt,1,-1,nt
CC(=O)OC1=C(O)C(=O)c2ccccc2C1=O,nt,59*,nt,nt,nt,-120
NC(N)=NN=C1c2ccccc2-c2ccccc21,11,6,i,82*,43,3
COc1ccc(C(=O)Nn2c(SCC(=O)c3ccccc3)nc3ccccc3c2=O)cc1,-4,14,i,nt,nt,83*
COc1ccc2c3c([nH]c2c1)[C@@H](CO)N(C(=O)NC(C)C)CC31CN(C(=O)c2cccnc2)C1,nt,nt,nt,nt,-15,nt
NS(=O)(=O)c1ccc(N=Nc2c[nH]c(=O)c(O)c2)cc1,2,74*,i,-90,-387,-330
COc1ccc(-n2nc(C(=O)NCC(=O)NC3CCCCCC3)c3ccccc3c2=O)c(OC)c1,-38,48*,i,-1,-8,9
CC(=O)N(C)C[C@@H]1Oc2cc(-c3ccccc3C)ccc2S(=O)(=O)N([C@H](C)CO)C[C@H]1C,nt,nt,nt,-2,-3,nt
CN(C)CC#Cc1ccc([C@@H]2[C@H]3CN(C(=O)CN(C)C)CCCCN3[C@H]2CO)cc1,nt,nt,nt,-10,62*,nt
Cc1ccc(-c2cc(C(=O)NCCCN3CCOCC3)c3ccccc3n2)cc1,nt,4,+,3,-1,12
C/C=C/c1ccc([C@H]2[C@@H](CO)N3CCCCN(S(=O)(=O)c4ccc(OC)cc4)C[C@H]23)cc1,nt,nt,nt,-5,60*,nt
Cc1cccc(S(=O)(=O)N2CCCCN3[C@@H](CO)[C@H](c4ccc(-c5ccccc5)cc4)[C@@H]3C2)c1,nt,nt,nt,2,68*,nt
COc1ccc(S(=O)(=O)N2CCC3(CC2)CN(C(=O)c2cccnc2)[C@@H](CO)c2c3c3ccc(OC)cc3n2C)cc1,nt,nt,nt,nt,-9,nt
CN(C)S(=O)(=O)c1cccc(C(=O)Nc2ccc(Cl)cn2)c1,-6,-6,i,-7,nt,2
O=C(NN=Cc1ccc2c(c1)OCO2)NN=Cc1ccc2c(c1)OCO2,nt,nt,i,3,-12,nt
COc1cccc(S(=O)(=O)N[C@H]2CC[C@H](CC(=O)NCc3ccncc3)O[C@@H]2CO)c1,nt,nt,nt,-1,8,nt
COc1cccc2c1-c1c(C(=O)O)cccc1C2=O,-1,2,i,-3,-4,-8
C[C@H](CO)N1C[C@H](C)[C@H](CN(C)Cc2ccc(-c3ccccc3)cc2)Oc2ccc(NC(=O)CCCN(C)C)cc2CC1=O,nt,nt,nt,2,53*,nt
CC(C)c1ccc(S(=O)(=O)/N=C2\C=C(NS(=O)(=O)c3ccccc3)C(=O)c3ccccc32)cc1,27,nt,i,1,-2,nt
CO[C@H]1CN(C)C(=O)c2ccc(NC(=O)C3CC3)cc2OC[C@H](C)N(C(=O)NC(C)C)C[C@@H]1C,nt,nt,nt,3,-1,nt
C[C@H](CO)N1C[C@H](C)[C@H](CN(C)Cc2ccc3c(c2)OCO3)OCCCC[C@H](C)Oc2ccc(NC(=O)Nc3ccccc3)cc2C1=O,nt,nt,nt,-4,56*,nt
N#Cc1cccc(-c2ccc(C3[C@H]4CNC[C@@H]3N4Cc3cc(-c4ccccc4)on3)cc2)c1 (stereo not given in full),nt,nt,nt,nt,63*,nt
SMILES,DNA FID counter,Apaf-1 inh,Neddyl block,RAD54 inh,RAD52 inh,UBC13 inh
CCC(CC)c1nnc(NC(=O)CCN2C(=O)c3ccccc3C2=O)s1,-16,6,i,-4,nt,3
Cc1ccc(C)c(NC(=S)Nc2cccc3cnccc23)c1,5,96*,i,nt,-10,-73
CSc1ccccc1NC(=O)c1cc(S(=O)(=O)N(C)C)ccc1N1CCCC1,-25,52*,i,-12,-1,10
O=C(Nc1ccccc1F)N1CC(=O)N2[C@H](CO)[C@@H](c3ccc(-c4ccccc4)cc3)[C@@H]2C1,nt,nt,nt,nt,-12,nt
CN(C)C(=O)[C@H]1[C@H](CO)[C@H]2Cn3c(ccc(C4=CCCCC4)c3=O)[C@@H]1N2Cc1cccnc1,nt,nt,nt,-3,-12,nt
COc1cccc(C(=O)Nc2ccc3c(c2)C(=O)N(C)C[C@@H](OC)[C@@H](C)CN(CC2CC2)[C@@H](C)CO3)c1,nt,nt,nt,4,-11,nt
CC(C)c1ccc(OC(=O)c2cccc(S(=O)(=O)N3CCN(C)CC3)c2)cc1,24,23,i,-3,4,8
COc1ccc(C(=O)NC(=S)NNC(=O)c2cnccn2)cc1,-2,-4,i,1,nt,13
COc1ccc(COC[C@@]23Oc4ccccc4[C@@H](NC(=O)N2C)[C@H]3COC(=O)c2ccc([N+](=O)[O-])cc2)cc1,nt,nt,nt,4,2,nt
Cc1ccc(S(=O)(=O)Nc2cccc3c2O[C@@H](CN(C)C(=O)Nc2c(C)noc2C)[C@H](C)CN([C@H](C)CO)C3=O)cc1,nt,nt,nt,0,0,nt
CN(C)CC(=O)N1CCCCN2[C@H](CO)[C@H](c3ccc(/C=C/c4ccccc4)cc3)[C@H]2C1,nt,nt,nt,38,62*,nt
Cc1ccc(S(=O)(=O)Nc2ccc3c(c2)CC(=O)N([C@H](C)CO)C[C@@H](C)[C@@H](CN(C)C(=O)Nc2ccccc2)O3)cc1,nt,nt,nt,5,10,nt
NC(=O)c1nsc(C(=O)N(c2ccccc2)C(C(=O)NCC2CCCO2)c2ccc(F)cc2)c1N (stereo not given),-36,7,i,-2,-16,22
COc1ccc(NC(=O)Nc2ccc3c(c2)CC(=O)N([C@@H](C)CO)C[C@@H](C)[C@H](CN(C)Cc2ccc(-c4ccccc4)cc2)O3)cc1,nt,nt,nt,-1,58*,nt
COc1ccc(NC(=O)N2CCCCN3[C@H](CO)[C@H](c4ccc(C#Cc5ccccn5)cc4)[C@H]3C2)cc1,nt,nt,nt,42,66*,nt
CCN1CCN(CCNC(=O)c2ccc(/C=C3/Sc4ccccc4N(Cc4cccc(Cl)c4)C3=O)cc2)CC1,39*,28,i,nt,13,23
O=C(C[C@H]1CC[C@H]2[C@@H](COC[C@H](O)CN2S(=O)(=O)c2ccccc2)O1)NCc1ccc(-c2ccccc2)cc1,nt,nt,nt,3,92*,nt
C[C@@H]1CN([C@H](C)CO)C(=O)c2cc(NC(=O)c3ccncc3)ccc2O[C@@H](C)CCCCO[C@@H]1CN(C)Cc1ccc(C(=O)O)cc1,nt,nt,nt,-3,100*,nt
COc1cccc(NC(=O)N[C@H]2CC[C@@H](CC(=O)NCc3ccccn3)O[C@H]2CO)c1,nt,nt,nt,8,2,nt

# High-throughput results from PubChem BioAssay.
